This data set concerns MS2 coat protein. Description: apparent Kd, MS2 coat protein; higher = weaker binding; RNA-MaP array; FMN 200 µM where present. In short, it runs like this: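 The titrant was SNAP-549-labelled MS2 coat protein, run from 0.7 or 1.5 nM in doubling steps to 3 µM. It was applied to designs transcribed by stalled E. coli RNA polymerase on Illumina sequencing-chip clusters, without ligand first and then with constant ligand, in 100 mM Tris-HCl pH 7.5, 80 mM KCl, 4 mM MgCl2, BSA, DTT, yeast tRNA and Tween-20. The apparent Kd is the median of filtered per-cluster binding-curve fits, with green signal normalised to red-channel RNA signal and control-cluster median Fmax.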

Setting [1] is: designed as: ON switch for flavin mononucleotide, no ligand.
The mark [2] stands for this setting: ligand present: flavin mononucleotide, designed as: ON switch for flavin mononucleotide.
Where [3] appears, read: designed as: OFF switch for flavin mononucleotide, no ligand.
The mark [4] stands for this setting: ligand present: flavin mononucleotide, designed as: OFF switch for flavin mononucleotide.

By apparent Kd is commonly meant the concentration giving half-maximal binding under the conditions of the assay. As to “GCUCGAUGCGCUGAGCACAUGAGGAUCACCCAUGUAAAUGGUCAGGAUAUUUACGUGCUUUAUGUAGAGAAGGGACCAUCGAGC”, the “apparent Kd” value amounted to 0.286 µM under setting [1] and 0.0309 µM under setting [2]. As to “UGCCGUUGAGGAUAUACAUUGAAUAAGAUUCAUGUAAAACUACAUGAGGAUCACCCAUGUAGAAGGCAAUGGCU”, the “apparent Kd” value is, setting by setting: under setting [3], 0.0183 µM; under setting [4], 0.0296 µM. For “UUUACCAGAGGAUAUGCGAAUAAAUAAAACUUUUUUUUUUAACAUGAGGAUCACCCAUGUAGAAGGCUGCUUUU”, in that order: 0.0254 µM and 0.0236 µM. “GUAGCAUACCGAGGAUAUUCAUACCGGAAACGGACAUGAGGAUCACCCAUGUGGCGAAAGCCUUGGGAGAAGGCGGAAUGCUAC”: the “apparent Kd” value was found to be 0.552 µM under setting [1] and 0.0251 µM under setting [2]. As for “CAGAAGUCAGGAUAUGCAUGGCGGGACUUGCGUCGUGGCGUGCAGAAGGGACAUGAGGAUCACCCAUGUGGAGA”, the “apparent Kd” value is 0.138 µM under setting [3] and 0.224 µM under setting [4]. The matching figures for “CAGUACUGAGGAUAUACAUGAGGAUCACCCAUGUGCUUCAGCUAGGAUACUAGCAUUAGUAGAAGGCAGUACUG”: 0.0109 µM and 0.0641 µM. For “AGUACUACAGGAUAUACAUGAAUGAUAAUCAUUACCCUUAUACAUGAGGAUCACCCAUGUAGAAGGGUAGUACA”, in that order: 0.0164 µM and 0.02 µM.

Regarding “AACGUGUAAGGAUAUGCUGCUCGUCACAAAAGUGAUGAGUAGCAGAAGGUACAUGAGGAUCACCCAUGUAAAGA”, the “apparent Kd” value reads like this: under setting [3], 0.0354 µM; under setting [4], 0.0738 µM. For “ACAUGAUAUGUAGGAUAUCACAUUAAUUGUUUAAUAAUUGAAUUUAGGAUUUGAGAAGGACAUUUACAUGAGGAUCACCCAUGU”, in that order: 0.0169 µM and 0.0127 µM.

Consider “AAAGUGUGAGGAUAUCCGGGACUGGGCCGGGAGGUUCGGAAGGAGAAGGCACAUGAGGAUCACCCAUGUAACGG”, for which the “apparent Kd” value was 0.0593 µM under setting [3] and 0.0443 µM under setting [4]. With “AACCUAUUACAGAAGGCCAGCUACAUGAGGAUCACCCAUGUCGAGUCAUGGAGGAUAUGUAGUAAUUUACUCGCAGAUGAGUGC”, the “apparent Kd” value under setting [1] came out at 0.0244 µM and the “apparent Kd” value under setting [2] was 0.0049 µM.

As for “AGCUAGUGAGGAUAUACGAACAUGUCAAAAGACGUGAAUAAACAUGAGGAUCACCCAUGUAGAAGGCACUAGCA”, the “apparent Kd” value came to 0.0175 µM under setting [3] and 0.0162 µM under setting [4]. For “ACAUGAGGAUCACCCAUGUAUUACAUGGUUAAGUUUAUUAACAGAAGGCGAAAUUACCACUUGAUCGAGGAUAUGUAUUCUAUU”, in that order: 0.0491 µM and 0.0434 µM. For the sequence “CUAUGCGGAAUAGGAUAUUCAUUCAUGAGGAUAGAAGAAGGGUUACAUGAGGAUCACCCAUGUAUACACAUGAGGAUCCCUUAC”, the “apparent Kd” value under setting [3] is 0.162 µM and the “apparent Kd” value under setting [4] is 0.181 µM. Regarding “GUUAAACAUGAGGAUCACCCAUGUAAGGAUAUGCUGCGGUCGCGCUGACGUGACUGCAGCAGAAGGUACAAUUG”, the “apparent Kd” value under setting [3] stood at 0.1 µM and the “apparent Kd” value under setting [4] was 0.0774 µM. For “UAUUAUCACGAAGGAUAUGCUUACAUGAGGAUCACCCAUGUAUGUAUAUUGAUCCAGCGUAUUGAGCAGAAGGUCGUGAGUAAA”, in that order: 0.0218 µM and 0.0758 µM. The matching figures for “GAGCUAUGAGGAUAUGCAUAUAUACGGUUUCGUGUGGUACUACAUGAGGAUCACCCAUGUAGAAGGCGUGGCAG”: 0.0175 µM and 0.0179 µM.

On to “GCAUACAUUCGAGGAUAUCGGUGAACAAAUUAACGAGAAGGCGAUAGAAUGUCUCAUCUUAUGAACAUGAGGAUCACCCAUGUA”, for which the “apparent Kd” value by setting is: under setting [1], 0.03 µM; under setting [2], 0.0262 µM. As for “CGGCGCUGUUGAGAGGAUAUGCGGUGAUGGACAUGAGGAUCACCCAUGUUAGCGAUAGCAUUACGGUAGAAGGCUCUACAGCUGU”, the “apparent Kd” value runs as follows: under setting [1], 0.0281 µM; under setting [2], 0.0167 µM. On to “AUAUCAAGCAAGGAUAUGCAAAUGGUUAUUUAUGCAGAAGGUGCAACAUGAGGAUCACCCAUGUUUCUGGGUUU”, for which the “apparent Kd” value stood at 0.0644 µM under setting [3] and 0.101 µM under setting [4]. The matching figures for “CUUUUGUGAGGAUAUCAGUGGUAAAACAAUAGUAUUACUACUGAGAAGGCACAUGAGGAUCACCCAUGUUCCUC”: 0.0471 µM and 0.304 µM. As for “UUAUUUAUGCAAGGAUAUCAUUAAUUUUUACGUCCUACAUGAGGAUCACCCAUGUUUAGUUUAUUUGAGAAGGUGCAUUGUCUG”, the “apparent Kd” value by setting is: under setting [1], 0.0384 µM; under setting [2], 0.0276 µM. Consider “GCGAUUAAGUAGAAGGUACGAUAUAUAUCAUUGUAAGGAUAUACUUACAUGAGGAUCACCCAUGUUAAAGGUUAUAAUAAUCGC”, for which the “apparent Kd” value is 0.0946 µM under setting [1] and 0.028 µM under setting [2]. Take “CCAGAGACAUAAGGAUAUCGAGUGGAAUACACUCGAGAAGGUAUGUGAAAACAUGAGGAUCACCCAUGUGAUCAAUACUCUGGA”: the “apparent Kd” value is 0.0194 µM under setting [1] and 0.0202 µM under setting [2]. As to “AGUACCAUGUAGAAGGGAUAUCUGAUUCAGAUAUCAGGAUAUACAUGAGGAUCACCCAUGUAAAUGUACUGCACGAGAGUGCAA”, the “apparent Kd” value came out at 0.0147 µM under setting [3] and 0.0503 µM under setting [4].

On to “UUGGUGUCAGGAUAUGCUUAAUGUGUUUUAUUAUAAUAUAUACAUGAGGAUCACCCAUGUAGAAGGGACGUUGU”, for which the “apparent Kd” value worked out at 0.0606 µM under setting [3] and 0.0532 µM under setting [4]. Consider “AUCAGCUCGUCAGGAUAUACGUCACUGCGUCAGCAGUGUGGUAAGAUCACAUGAGGAUCACCCAUGUAGAAGGGACGAGCAGAU”, for which the “apparent Kd” value is, setting by setting: under setting [3], 0.0137 µM; under setting [4], 0.262 µM. For “GCUGACGAUGUAGGAUAUCAGUAUAAUAAAUACUGAGAAGGACAUGAGGAUCACCCAUGUAAACUCCGUCAGCAGAGGAAACUC”, in that order: 0.0196 µM and 0.0241 µM. In the case of “GCCUUAUCUGUCAGGAUAUACAAUAUUUUUUUUUUGUAGAAGGGACAUGAGGAUCACCCAUGUACAUUACAUUG”, the “apparent Kd” value by setting is: under setting [3], 0.0313 µM; under setting [4], 0.0718 µM. With “GGUUAUUGCAAGGAUAUGCUUAUUUGAGAAAUUGCAGAAGGUGCAACAUGAGGAUCACCCAUGUUGGAUGGGUU”, the “apparent Kd” value runs as follows: under setting [3], 0.0652 µM; under setting [4], 0.278 µM. For “AGGCGUGCUGAGGAUAUACUACCGGUUGCGAUAGUAGAAGGUAGCACAUGAGGAUCACCCAUGUGGUCAGAUGC”, in that order: 0.024 µM and 0.0646 µM. For “UAGUUAUUCACAGGAUAUCGCCUCUUAUUACAUGAGGAUCACCCAUGUUUAGUUAGUUACAUGUUCGAGAAGGGUGUAGUUGUU”, in that order: 0.554 µM and 0.819 µM. For “UAGAUGGGAGGAUAUACGUAGUUGCAGGUUCGUGUGGUGCUACAUGAGGAUCACCCAUGUAGAAGGCCCGUCUU”, in that order: 0.0146 µM and 0.0406 µM. For “AUCAGCUCGUCAGGAUAUACGUCACUGCGUCAGCAGUGUGAUAAGAUCACAUGAGGAUCACCCAUGUAGAAGGGACGAGCUGAU”, the “apparent Kd” value under setting [3] is 0.00848 µM and the “apparent Kd” value under setting [4] came out at 0.0723 µM. Regarding “CGGUCGAUAUCAGGAUAUCGAUUAAUUACAUGAGGAUCACCCAUGUUGACAUGGAAUAUAACAUGCGAGAAGGGAUUACGAUCG”, the “apparent Kd” value under setting [1] stood at 0.0276 µM and the “apparent Kd” value under setting [2] came out at 0.0107 µM.

On to “CGGCGACAUGAGGAUCACCCAUGUCAAGAGUGGUCAGGAUAUGGUAUGAGAUGAGUAUGGCCAGAAGGGACAUAAG”, for which the “apparent Kd” value by setting is: under setting [1], 0.0291 µM; under setting [2], 0.0212 µM. As to “UGCCUUUGAGGAUAUACAUUGAAUUUGAUUCAUGUAAAACUACAUGAGGAUCACCCAUGUAGAAGGCAAGGGCU”, the “apparent Kd” value amounted to 0.0187 µM under setting [3] and 0.0277 µM under setting [4]. With “AAAUUUAACGAAGGAUAUGCUAACAUGAGGAUCACCCAUGUGUGCUUUGUGUUGCUGAAAUUGGAGCAGAAGGUCGUAUACAUA”, the “apparent Kd” value reads like this: under setting [3], 0.0954 µM; under setting [4], 0.145 µM.

Turning to “ACAUGAGGAUCACCCAUGUAGAAUGAAGAAGGUAGAUACUUGAGGCUCACCCAUGUACAUAGGACUAAGGAUAUUCUAAUAAUU”, the “apparent Kd” value is, setting by setting: under setting [1], 0.025 µM; under setting [2], 0.022 µM.

“UAGAAUCGAGGAUAUACAUGAGGAUCACCCAUGUGUGGCCAUACGGUGUGGUCGUCAGGUAGAAGGCGAUUAUA”: the “apparent Kd” value runs as follows: under setting [3], 0.0344 µM; under setting [4], 0.0146 µM. As for “GACUAGGCAGGAUAUACAUGAGGAUCACCCAUGUGUCUGCGAUAGGCACGUGAUUACUGUAGAAGGGCCUUGAC”, the “apparent Kd” value under setting [4] came to 0.0441 µM. Consider “GUUAUGUUAGGAUAUGCUUAUGGUGGAUAAUCAGAUAUGAUGCAGAAGGGACAUGAGGAUCACCCAUGUACUGU”, for which the “apparent Kd” value is, setting by setting: under setting [3], 0.021 µM; under setting [4], 0.0238 µM. In the case of “GACUCGGGUGCAGGAUAUCCGCCGGAUCGCAGUGGAGAAGGGCGCCAAGCGAACAUGAGGAUCACCCAUGUAUCGGAGUUGAAC”, the “apparent Kd” value came out at 0.0569 µM under setting [1] and 0.0104 µM under setting [2]. Take “UUACUCAUGUAAGGAUAUGCAGCCGAAACGGCUGCAGAAGGUACUAUAAUACAUGAGGAUCACCCAUGUAAAAUAAAUAAAGUC”: the “apparent Kd” value reads like this: under setting [1], 0.0261 µM; under setting [2], 0.0169 µM. In the case of “UGGUACUACGGAGGAUAUCAUGUAAAUACAUGAGGAUCACCCAUGUCGUACGAGAGUACGGAGAUUGAGAAGGCCGUAGUACCU”, the “apparent Kd” value runs as follows: under setting [1], 0.0256 µM; under setting [2], 0.0156 µM. For “UGAUCGAGAGAUCUUAGAUUCUGGUAGGAUAUACAAAAGUUGCGCUUUACAUGAGGAUCACCCAUGUAGAAGGACUAGAGUCUA”, the “apparent Kd” value by setting is: under setting [3], 0.00745 µM; under setting [4], 0.00866 µM.

For “AAUAAACUCACAGGAUAUAGCAGAGGUCGCGCGAACUUACAGGCGACUAUGCUAGAAGGGUGACCACAUGAGGAUCACCCAUGU”, the “apparent Kd” value was determined as 0.944 µM under setting [1] and 0.162 µM under setting [2]. As to “CUUUUGUGAGGAUAUCAGUAGUAGAACAAUAGUACUACUACUGAGAAGGCACAUGAGGAUCACCCAUGUACCUC”, the “apparent Kd” value runs as follows: under setting [3], 0.0194 µM; under setting [4], 0.0697 µM.

The record behind these values is the EternaBench riboswitch data.
